# Data: PubChem BioAssay
# Active and inactive are the calls of the source.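 The calls were made as follows, unless noted: active = Her2 level under about 52% in both replicate screens, with viability over 70% of control (limit read from the data); inconclusive = Her2 under the limit in one screen only, or viability under 70%; inactive = Her2 level above the set limit.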
# Experiments:
# [1] = reducers of endogenous Her2 protein level, primary screen, SKBR3 breast tumor cells, AlphaScreen, ATP viability (AID 461); settings: 18-24 h, measured here: SKBR3 viability, ATP luminescence, at 10 µM;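 as to Her2 level: lower value means less Her2 protein in the cells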;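 as to viability: percent of carrier control wells set as 100% viability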
# [2] = target: Receptor tyrosine-protein kinase erbB-2 (Homo sapiens) (UniProt P04626); assay: as above; settings: 18-24 h, at 10 µM, stronger effect = lower value
# Sequence of Receptor tyrosine-protein kinase erbB-2 (Homo sapiens) (P04626 whole entry, looked up): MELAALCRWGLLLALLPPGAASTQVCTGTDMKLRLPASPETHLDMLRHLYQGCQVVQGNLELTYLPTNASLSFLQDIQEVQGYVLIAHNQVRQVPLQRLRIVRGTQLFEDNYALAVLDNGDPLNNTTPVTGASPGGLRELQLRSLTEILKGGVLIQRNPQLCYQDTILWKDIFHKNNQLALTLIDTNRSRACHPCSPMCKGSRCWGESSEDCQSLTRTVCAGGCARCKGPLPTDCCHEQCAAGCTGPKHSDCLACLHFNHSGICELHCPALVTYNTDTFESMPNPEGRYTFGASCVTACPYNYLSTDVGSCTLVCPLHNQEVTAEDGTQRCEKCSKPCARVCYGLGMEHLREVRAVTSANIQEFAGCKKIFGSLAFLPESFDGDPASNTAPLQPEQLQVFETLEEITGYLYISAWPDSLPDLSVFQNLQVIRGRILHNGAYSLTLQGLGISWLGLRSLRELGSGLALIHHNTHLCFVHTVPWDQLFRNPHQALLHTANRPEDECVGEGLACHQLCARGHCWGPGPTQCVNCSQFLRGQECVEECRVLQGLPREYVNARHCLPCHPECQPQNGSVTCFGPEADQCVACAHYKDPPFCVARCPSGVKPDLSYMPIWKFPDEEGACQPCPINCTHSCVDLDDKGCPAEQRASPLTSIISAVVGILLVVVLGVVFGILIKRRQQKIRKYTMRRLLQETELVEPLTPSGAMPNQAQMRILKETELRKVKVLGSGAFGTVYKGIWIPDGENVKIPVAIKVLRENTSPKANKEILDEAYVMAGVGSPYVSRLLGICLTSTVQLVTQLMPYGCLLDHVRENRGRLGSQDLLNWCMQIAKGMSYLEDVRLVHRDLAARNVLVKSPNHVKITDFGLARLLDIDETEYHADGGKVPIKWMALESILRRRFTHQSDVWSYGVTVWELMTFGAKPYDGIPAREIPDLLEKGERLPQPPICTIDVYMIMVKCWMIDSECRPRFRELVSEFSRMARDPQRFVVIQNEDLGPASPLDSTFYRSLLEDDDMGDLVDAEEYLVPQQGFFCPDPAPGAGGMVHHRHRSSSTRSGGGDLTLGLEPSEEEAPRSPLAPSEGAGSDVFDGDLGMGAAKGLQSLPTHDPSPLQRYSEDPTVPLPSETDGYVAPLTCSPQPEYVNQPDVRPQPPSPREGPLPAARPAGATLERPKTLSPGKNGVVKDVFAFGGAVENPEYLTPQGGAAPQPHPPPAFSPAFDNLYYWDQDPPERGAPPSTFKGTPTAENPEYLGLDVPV
# [3] = SK-BR-3 cell growth inhibitors, pilot screen, 24 h, human (AID 572;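 active = viability at or below 10% of carrier control in both of two separate runs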;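 also: compound exposure lasted between 18 and 24 h rather than exactly 24 h; 100% = carrier-treated control wells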); settings: SK-BR-3 viability, CellTiter-Glo luminescence, at 10 µM, stronger effect = lower value
# [4] = HUVEC growth inhibition – cell-based, human, primary screen (AID 575;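 active = viability at or below 30% in both replicate assays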;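 also: 100% = median of untreated cell wells with 0.1% DMSO on each plate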); settings: HUVEC proliferation, CellTiter-Glo luminescence, 72 h; at 10 µM; stronger effect = lower value
# Method in brief: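 System – primary HUVEC, no more than 12 passages · Medium – Low-serum (2% FBS) EBM, supplemented · Times – 72 h exposure, 37 °C, 5% CO2, 30 min RT equilibration · Measured by – luminescent ATP assay · Read-out – % viability relative to median vehicle-well signal on each plate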
# [5] = growth inhibitors of H69AR lung tumor, primary screen, human, duplicate replicates (AID 580;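 active = viability at or under a set limit in both replicates, limit being median viability minus 3 SD, cut at about 48% in these data, passing the limit was not always enough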;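 also: 100% = mean luminescence of untreated wells and 0% = no signal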); settings: H69AR lung tumor cells viability, ATP luminescence, 72 h; at 10 µM; stronger effect = lower value
# [6] = reversal of MRP1-mediated doxorubicin resistance, pilot screen, H69AR cells, doxorubicin co-treatment (AID 601;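 active = viability loss from added drug above about 55%, and viability with drug at most 40%, in both replicates, limit read from the data, passing the limit was not always enough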); settings: CellTiter-Glo, 72 h, at 10 µM; for differential viability (reversal): stronger effect = higher value
# [7] = 384-well plate pilot, post-Golgi transport modulator project, inhibition of yeast transport mutant growth (AID 636; in the data active = inhibition above about 31%); settings: absorbance 615 nm, about 18 h, stronger effect = higher value
# [8] = growth suppression of yeast trafficking mutant, preliminary HTS, modulators of trafficking downstream of Golgi apparatus project, 1536-format plate, OD 615 nm (AID 637; in the data active = inhibition above about 30%); settings: yeast transport mutant growth, absorbance 615 nm, 18 h; stronger effect = higher value
# [9] = H69AR cells + 2 uM doxorubicin, measured here: viability with 2 uM doxorubicin, stronger effect = lower value
# [10] = H69AR cells, compound alone cytotoxicity
Structure (SMILES),viability [1] [%],Her2 level [2],viability [3],viability [4],viability [5],differential viability (reversal) ([6]; H69AR cells + 2 uM doxorubicin),"viability [6, 9] [%]","viability [6, 10] [%]",inhibition [7],inhibition [8]
CC/C(O)=C(/C#N)c1nnc2n1CCCCC2,100,84% (inactive),100% (inactive),101% (inactive),97.4% (inactive),10.8% (inactive),86.5,97.4,-4.68% (inactive),-5.71% (inactive)
O=C(NCc1ccco1)C1CCN(S(=O)(=O)N2CCC3(CC2)OCCO3)CC1,99.5,92% (inactive),99.5% (inactive),118% (inactive),100% (inactive),14.2% (inactive),85.8,100,-6.89% (inactive),-7.17% (inactive)
CCOC(=O)c1ccc(NC(=O)CSCc2ccco2)cc1,108,100% (inactive),108% (inactive),81.9% (inactive),87.7% (inactive),8.33% (inactive),79.4,87.7,-5.45% (inactive),-2.62% (inactive)
c1ccc(CCn2nnnc2C(c2cccs2)N2CCOCC2)cc1 (stereo not given),102,77.5% (inactive),102% (inactive),99.2% (inactive),107% (inactive),12.8% (inactive),94,107,-5.62% (inactive),-1.59% (inactive)
O=C(CCN1CCN(C(=O)c2ccco2)CC1)Nc1ccc(F)cc1,97.5,95% (inactive),97.5% (inactive),99.8% (inactive),97% (inactive),6.06% (inactive),90.9,97,-4.93% (inactive),2.95% (inactive)
CCOC(=O)c1nnn(-c2nonc2N)c1CN1CCc2ccccc2C1,102,93% (inactive),102% (inactive),96.4% (inactive),91.7% (inactive),-0.015% (inactive),91.7,91.7,-0.13% (inactive),-3.02% (inactive)
COCCN1C(=O)c2oc3c(C)cc(C)cc3c(=O)c2C1c1cccc(O)c1 (stereo not given),101,89.5% (inactive),101% (inactive),102% (inactive),88.1% (inactive),-2.81% (inactive),90.9,88.1,-5.26% (inactive),-3.23% (inactive)
C=CCn1cc(C(=O)NCCOC)c(=O)c2cc(S(=O)(=O)N(CC)CC)ccc21,98.5,93.5% (inactive),98.5% (inactive),86.6% (inactive),83.1% (inactive),-9.34% (inactive),92.4,83.1,-5.13% (inactive),-2.73% (inactive)
O=S1(=O)N=C(Nc2nc3c(s2)CCCC3)c2ccccc21,82,112% (inactive),82% (inactive),85.4% (inactive),78.9% (inactive),-3.82% (inactive),82.7,78.9,0.93% (inactive),-7.62% (inactive)
CCOC(=O)/N=C(/NC(=O)Nc1ccc(C(=O)OCC)cc1)OC,99.5,75.5% (inactive),99.5% (inactive),83.7% (inactive),96.5% (inactive),14.8% (inactive),81.8,96.5,-5.54% (inactive),5.4% (inactive)
Cc1ccccc1-c1nc(Cc2ccccc2)no1,77.5,97.5% (inactive),77.5% (inactive),104% (inactive),102% (inactive),19.1% (inactive),82.5,102,-0.51% (inactive),-3.33% (inactive)
Cc1ccccc1-n1c(=O)c2ccccc2n2nnnc12,80,112% (inactive),80% (inactive),101% (inactive),93% (inactive),-1.09% (inactive),94.1,93,0% (inactive),-15.6% (inactive)
Cc1nnc(SCc2nc3ccccc3s2)n1-c1ccccc1,88,83% (inactive),88% (inactive),75.4% (inactive),76% (inactive),-5.34% (inactive),81.3,76,-6% (inactive),-0.48% (inactive)
O=C(c1ccc2c(c1)OCO2)N1CCCN(C(=O)c2ccc3c(c2)OCO3)CC1,89.5,91% (inactive),89.5% (inactive),110% (inactive),97.9% (inactive),10.7% (inactive),87.2,97.9,-1.95% (inactive),-1.97% (inactive)
COc1ccccc1Nc1nc(N)nc(CSc2nccc(C)n2)n1,99,90.5% (inactive),99% (inactive),107% (inactive),91% (inactive),5.23% (inactive),85.7,91,-3.82% (inactive),0% (inactive)
O=C(COC(=O)c1ccc(Br)o1)Nc1ccc(S(=O)(=O)N2CCCC2)cc1,80,74.5% (inactive),80% (inactive),102% (inactive),95.6% (inactive),13.3% (inactive),82.3,95.6,-6.35% (inactive),-1% (inactive)

Structure (SMILES),viability [1] [%],Her2 level [2],viability [3],viability [4],viability [5],differential viability (reversal) ([6]; H69AR cells + 2 uM doxorubicin),"viability [6, 9] [%]","viability [6, 10] [%]",inhibition [7],inhibition [8]
COc1cc(N2C(=O)CSC23C(=O)Nc2ccccc23)cc(OC)c1OC (stereo not given),95.5,105% (inactive),95.5% (inactive),79.7% (inactive),95.7% (inactive),7.86% (inactive),87.8,95.7,-1.97% (inactive),-5.81% (inactive)
Cc1cc(C)n2nc(C(=O)NCc3ccco3)nc2n1,101,90% (inactive),101% (inactive),91.4% (inactive),99% (inactive),4.53% (inactive),94.5,99,-0.26% (inactive),-5.32% (inactive)
O=C(CN1CCN(Cc2ccc3c(c2)OCO3)CC1)Nc1ccc2c(c1)OCCO2,97,89.5% (inactive),97% (inactive),93.8% (inactive),94.4% (inactive),16.4% (inactive),78,94.4,-2.43% (inactive),-1.27% (inactive)
COc1cc(C2C(C(=O)c3ccc(C)o3)=C(O)C(=O)N2c2cc(C)on2)cc(Br)c1O (stereo not given),102,93% (inactive),102% (inactive),99.8% (inactive),95.7% (inactive),8.72% (inactive),86.9,95.7,-1.97% (inactive),-3.49% (inactive)
CN(C)CCN1C(=O)c2oc3ccc(Cl)cc3c(=O)c2C1c1cccc(Br)c1 (stereo not given),102,72.5% (inactive),102% (inactive),87.9% (inactive),77.1% (inactive),2.96% (inactive),74.2,77.1,-1.17% (inactive),-5.5% (inactive)
CCCCOn1c(C)c(C(=O)OCC)c2c3nonc3ccc21,98.5,114% (inactive),98.5% (inactive),63.5% (inactive),83.5% (inactive),15% (inactive),68.6,83.5,4.4% (inactive),27.6% (inactive)
Cc1cc(NC(=O)CSc2nccn2-c2ccc(F)cc2)no1,85.5,81.5% (inactive),85.5% (inactive),83.4% (inactive),104% (inactive),15.8% (inactive),88.4,104,-2.99% (inactive),-3.17% (inactive)
O=C(CCCn1ncn2c(cc3occc32)c1=O)N1CCc2ccccc2C1,126,90.5% (inactive),126% (inactive),83.8% (inactive),84.7% (inactive),-5.79% (inactive),90.5,84.7,-4.21% (inactive),-6.73% (inactive)
COC(=O)c1ccc(C2NC(C(=O)O)CS2)cc1 (stereo not given),132,103% (inactive),132% (inactive),102% (inactive),89% (inactive),-8.38% (inactive),97.3,89,-0.79% (inactive),3.02% (inactive)
O=C(COC(=O)C1CC1)c1c[nH]c2ccccc12,93.5,107% (inactive),93.5% (inactive),105% (inactive),115% (inactive),14.9% (inactive),100,115,3.24% (inactive),-11.3% (inactive)
Nc1ccc(C(=O)OCCCc2nc3ccccc3[nH]2)cc1,92,107% (inactive),92% (inactive),97.9% (inactive),99.1% (inactive),1.74% (inactive),97.4,99.1,5.41% (inactive),-19.1% (inactive)
N#Cc1ccccc1NC(=O)CSc1nnc(-c2ccccc2)n1-c1ccccc1,81.5,83% (inactive),81.5% (inactive),102% (inactive),30.3% (active),-63.4% (inactive),93.8,30.3,1.49% (inactive),-0.32% (inactive)
CCOc1ccc(C(=O)N2CCN(c3ccccc3)CC2)cc1OCC,104,102% (inactive),104% (inactive),90% (inactive),83.5% (inactive),-14.8% (inactive),98.3,83.5,2.47% (inactive),9.51% (inactive)
CCCCN(C)C(=O)CS(=O)(=O)Cc1nc(-c2cccc(OC)c2)oc1C,94,114% (inactive),94% (inactive),94.8% (inactive),99.9% (inactive),15.6% (inactive),84.2,99.9,-4.4% (inactive),3.11% (inactive)
CCN(CC)S(=O)(=O)N1CCC(C(=O)NC2CCCc3ccccc32)CC1 (stereo not given),78,118% (inactive),78% (inactive),108% (inactive),90.5% (inactive),4.3% (inactive),86.2,90.5,5.45% (inactive),-4.26% (inactive)
CCOc1ccccc1-c1nc(-c2ccc(NC(=O)Cc3ccccc3OC)cc2)no1,90.5,114% (inactive),90.5% (inactive),75.3% (inactive),88.6% (inactive),5.33% (inactive),83.3,88.6,0.93% (inactive),-5.81% (inactive)
